Consider two molecules from ChEMBL document CHEMBL1157100, “The alkyl-connected 2-amino-6-vinylpurine (AVP) crosslinking agent for improved selectivity to the cytosine base in RNA” (Bioorg Med Chem, 2010).

Calls of active or inactive are those of the source. The rule behind the calls is not given here.

Holding throughout (type): nucleic-acid assay
In experiment [1] the test system is Nucleic Acid. Description: Binding affinity to FAM-tagged r-(GAAAYAAGAGGAAAGA)-RNA assessed as crosslinking by PAGE. The essentials: (§1)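 Reactive ODN at 10 µM with 1 µM FAM-labeled target DNA or RNA in 100 mM NaCl, 50 mM MES pH 5 plus RNase OUT, mixed at 0 °C and then incubated at 37 °C. Reactions were stopped at set times with formamide/EDTA/bromophenol blue buffer. Products were resolved on 15% denaturing polyacrylamide gel with 7 M urea, and FAM band intensities were quantified to give crosslinking yield.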

The test system of experiment [2] is Nucleic Acid. As to the kind of experiment: Binding affinity to FAM-tagged d-(GAAAYAAGAGGAAAGA)-DNA assessed as crosslinking at 10 uM by alkylation method. Put shortly: as §1
In experiment [3] the test system is Nucleic Acid. Description: Binding affinity to FAM-tagged r-(GAAAYAAGAGGAAAGA)-RNA assessed as crosslinking at 10 uM by alkylation method. Put shortly:
as §1

Experiment [4] deals with Nucleic Acid. Description: Binding affinity to FAM-tagged 27 mer RNA hairpin loop assessed as crosslinking at 10 uM by PAGE. Put shortly:
as §1

With `CSCCc1nc(N)nc2c1ncn2CC[C@H]1C[C@H](OP(=O)(O)OC[C@H]2O[C@@H](n3cc(C)c(=O)[nH]c3=O)C[C@@H]2OP(=O)(O)OC[C@H]2O[C@@H](n3cc(C)c(=O)[nH]c3=O)C[C@@H]2OP(=O)(O)OC[C@H]2O[C@@H](n3ccc(N)nc3=O)[C@H](O)[C@@H]2OP(=O)(O)OC[C@H]2O[C@@H](n3cc(C)c(=O)[nH]c3=O)C[C@@H]2OP(=O)(O)OC[C@H]2O[C@@H](n3ccc(N)nc3=O)[C@H](O)[C@@H]2OP(=O)(O)OC[C@H]2O[C@@H](n3ccc(N)nc3=O)[C@H](O)[C@@H]2OP(=O)(O)OC[C@H]2O[C@@H](n3cc(C)c(=O)[nH]c3=O)C[C@@H]2OP(=O)(O)OC[C@H]2O[C@@H](n3cc(C)c(=O)[nH]c3=O)C[C@@H]2OP(=O)(O)OC[C@H]2O[C@@H](n3cc(C)c(=O)[nH]c3=O)C[C@@H]2OP(=O)(O)OC[C@H]2O[C@@H](n3ccc(N)nc3=O)[C@H](O)[C@@H]2OP(=O)(O)OC[C@H]2O[C@@H](n3cc(C)c(=O)[nH]c3=O)C[C@@H]2OP(=O)(O)O)[C@@H](COP(=O)(O)O[C@H]2C[C@H](n3cc(C)c(=O)[nH]c3=O)O[C@@H]2COP(=O)(O)O[C@H]2C[C@H](n3cc(C)c(=O)[nH]c3=O)O[C@@H]2COP(=O)(O)O[C@H]2C[C@H](n3cc(C)c(=O)[nH]c3=O)O[C@@H]2COP(=O)(O)O[C@H]2[C@@H](O)[C@H](n3ccc(N)nc3=O)O[C@@H]2CO)O1`, the outcome in the experiment on Nucleic Acid [1], in the experiment with Nucleic Acid [2] and with Nucleic Acid [3] was Active.
Consider `CSCCc1nc(N)nc2c1ncn2CC[C@H]1C[C@H](OP(=O)(O)OC[C@H]2O[C@@H](n3cc(C)c(=O)[nH]c3=O)C[C@@H]2OP(=O)(O)OC[C@H]2O[C@@H](n3cnc4c(N)ncnc43)[C@H](O)[C@@H]2OP(=O)(O)OC[C@H]2O[C@@H](n3cc(C)c(=O)[nH]c3=O)C[C@@H]2OP(CCC#N)N(C(C)C)C(C)C)[C@@H](COP(=O)(O)O[C@H]2C[C@H](n3cc(C)c(=O)[nH]c3=O)O[C@@H]2COP(=O)(O)O[C@H]2C[C@H](n3cc(C)c(=O)[nH]c3=O)O[C@@H]2COP(=O)(O)O[C@H]2[C@@H](O)[C@H](n3cnc4c(N)ncnc43)O[C@@H]2COP(=O)(O)O[C@H]2[C@@H](O)[C@H](n3cnc4c(N)ncnc43)O[C@@H]2COP(=O)(O)O[C@H]2[C@@H](O)[C@H](n3cnc4c(N)ncnc43)O[C@@H]2COP(=O)(O)O[C@H]2[C@@H](O)[C@H](n3ccc(N)nc3=O)O[C@@H]2COP(=O)(O)O[C@H]2C[C@H](n3cc(C)c(=O)[nH]c3=O)O[C@@H]2COP(=O)(O)O[C@H]2[C@@H](O)[C@H](n3cnc4c(N)ncnc43)O[C@@H]2COP(=O)(O)O[C@H]2[C@@H](O)[C@H](n3cnc4c(=O)[nH]c(N)nc43)O[C@@H]2COP(=O)(O)O[C@H]2C[C@H](n3cc(C)c(=O)[nH]c3=O)O[C@@H]2COP(=O)(O)O[C@H]2[C@@H](O)[C@H](n3ccc(N)nc3=O)O[C@@H]2COP(=O)(O)O[C@H]2[C@@H](O)[C@H](n3cnc4c(N)ncnc43)O[C@@H]2COP(=O)(O)O[C@H]2C[C@H](n3cc(C)c(=O)[nH]c3=O)O[C@@H]2COP(=O)(O)O[C@H]2[C@@H](O)[C@H](n3cnc4c(N)ncnc43)O[C@@H]2COP(=O)(O)O[C@H]2C[C@H](n3cc(C)c(=O)[nH]c3=O)O[C@@H]2CO)O1` (some centres undefined), for which, in the experiment with Nucleic Acid [4], the outcome was Active.
